Source: ChEMBL document CHEMBL4732024, “Second-generation tricyclic pyrimido-pyrrolo-oxazine mTOR inhibitor with predicted blood-brain barrier permeability” (RSC Med Chem, 2021)

Assays:
mTORC1 = mTORC1 (Homo sapiens, UniProt P42345); test: Inhibition of mTORC1 in human A2058 cells assessed as reduction in S6 ribosomal protein phosphorylation at Ser235/236 residues incubated for 1 hr by Western blot analysis; format: cell-based
How it was run: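 A2058 melanoma cells; phospho-S6 (Ser235/236) used as the mTORC1 readout. IC50 from a 7-point 1:2 serial dilution, each concentration in triplicate. Reported as mean ± SD.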

[1] = target: Phosphatidylinositol 4,5-bisphosphate 3-kinase catalytic subunit alpha isoform (Homo sapiens, UniProt P42336); test: Inhibition of alexa fluor 647-labeled kinase tracer 314 binding to recombinant N-terminal His6-tagged p110alpha (unknown origin) by TR-FRET assay
How it was run: (§1)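 LanthaScreen TR-FRET displacement of tracer from the ATP-binding site of recombinant kinase. 10-point 1:4 serial dilution with each concentration in duplicate. IC50 converted to Ki using a factor of 2.05 for mTOR and 9.84 for p110α. Reported as mean ± SD.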

[2] = target: Serine/threonine-protein kinase mTOR (Homo sapiens, UniProt P42345); test: Inhibition of alexa fluor 647-labeled kinase tracer 314 binding to recombinant N-terminal GST-fused mTOR (1360 to 2549 residues) (unknown origin) by TR-FRET assay; how it was run: as §1
[3] = Inhibition of mTORC2 in human A2058 cells assessed as reduction in PKB phosphorylation at S473 residue incubated for 1 hr by Western blot analysis; format: cell-based; details: A2058, 1 h
How it was run: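 A2058 melanoma cells were used. mTORC1 activity was read as phospho-S6 ribosomal protein (Ser235/236), and mTORC2 activity as phospho-PKB/Akt (Ser473). IC50 came from a 7-point 1:2 serial dilution, with each concentration measured in triplicate. Data are reported as mean ± SD.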

MDR1 (P-gp, ABCB1) [4] = target: T1, MDR1 (P-gp, ABCB1) (Homo sapiens, UniProt P08183); test: Substrate activity at human MDR1 expressed in MDCK cells assessed as apparent permeability at 1 uM by UPLS-MS/MS analysis; format: ADME, cell-based
How it was run: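 TransWell assay in CRISPR-Cas9 MDCK cells expressing human MDR1 with endogenous canine MDR1 knocked out (MDCK-hMDR1^cMDR1-ko), grown on filters; apparent permeability measured apical to basolateral.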

MDR1 (P-gp, ABCB1) [5] = target: T1, MDR1 (P-gp, ABCB1); test: Substrate activity at human MDR1 expressed in MDCK cells assessed as efflux ratio of apparent permeability across basolateral to apical side over apical to basolateral side at 1 uM by UPLS-MS/MS analysis; format: ADME, cell-based
CYP1A1 = target: T2, CYP1A1 (Homo sapiens, UniProt P04798); test: (§2) Stability of compound assessed as recombinant human CYP1A1 expressed in baculovirus infected insect cells mediated compound metabolism by measuring parent compound remaining at 1 uM preincubated with NADP+ regenerating system for 10 mins followed by enzyme addition and measured after 60 mins by LC-MS analysis; format: ADME; details: time 70 min, read-out: Stabilty
T2 sequence (P04798 whole entry): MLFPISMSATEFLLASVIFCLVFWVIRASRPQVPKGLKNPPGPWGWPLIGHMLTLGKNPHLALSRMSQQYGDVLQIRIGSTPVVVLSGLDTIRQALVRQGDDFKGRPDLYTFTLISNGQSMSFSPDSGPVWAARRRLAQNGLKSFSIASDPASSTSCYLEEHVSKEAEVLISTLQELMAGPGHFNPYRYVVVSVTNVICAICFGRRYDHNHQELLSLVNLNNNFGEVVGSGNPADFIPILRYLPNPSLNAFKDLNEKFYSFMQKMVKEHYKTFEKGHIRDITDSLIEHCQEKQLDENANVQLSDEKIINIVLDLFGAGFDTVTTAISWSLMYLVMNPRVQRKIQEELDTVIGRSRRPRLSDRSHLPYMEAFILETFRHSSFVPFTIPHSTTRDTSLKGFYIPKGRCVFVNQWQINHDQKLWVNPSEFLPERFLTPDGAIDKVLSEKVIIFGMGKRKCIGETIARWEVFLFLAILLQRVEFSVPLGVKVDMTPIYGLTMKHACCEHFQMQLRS
How it was run: (§3)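 Individual human recombinant CYP isoenzymes; percentage of parent compound remaining after 60 min incubation.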

CYP1A2 = target: T3, CYP1A2 (Homo sapiens, UniProt P05177); test: as §2, with “CYP1A2” for “CYP1A1”; format: ADME; details: time 70 min, read-out: Stabilty; how it was run: as §3
T3 sequence (P05177 whole entry): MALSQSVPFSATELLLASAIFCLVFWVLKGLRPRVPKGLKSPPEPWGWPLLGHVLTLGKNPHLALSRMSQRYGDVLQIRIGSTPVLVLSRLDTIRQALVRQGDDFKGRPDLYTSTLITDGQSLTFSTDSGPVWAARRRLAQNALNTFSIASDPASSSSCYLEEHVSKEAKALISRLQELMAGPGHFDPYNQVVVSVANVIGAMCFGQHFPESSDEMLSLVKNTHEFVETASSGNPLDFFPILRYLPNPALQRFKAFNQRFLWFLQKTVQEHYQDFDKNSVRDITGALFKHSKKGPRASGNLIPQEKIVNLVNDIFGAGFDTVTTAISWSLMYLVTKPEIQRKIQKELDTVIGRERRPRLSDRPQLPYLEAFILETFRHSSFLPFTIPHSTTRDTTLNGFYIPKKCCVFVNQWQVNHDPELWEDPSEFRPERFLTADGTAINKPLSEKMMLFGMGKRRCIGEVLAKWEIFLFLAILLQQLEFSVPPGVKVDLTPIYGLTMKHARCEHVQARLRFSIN

Sequence of Phosphatidylinositol 4,5-bisphosphate 3-kinase catalytic subunit alpha isoform (P42336 whole entry, canonical isoform): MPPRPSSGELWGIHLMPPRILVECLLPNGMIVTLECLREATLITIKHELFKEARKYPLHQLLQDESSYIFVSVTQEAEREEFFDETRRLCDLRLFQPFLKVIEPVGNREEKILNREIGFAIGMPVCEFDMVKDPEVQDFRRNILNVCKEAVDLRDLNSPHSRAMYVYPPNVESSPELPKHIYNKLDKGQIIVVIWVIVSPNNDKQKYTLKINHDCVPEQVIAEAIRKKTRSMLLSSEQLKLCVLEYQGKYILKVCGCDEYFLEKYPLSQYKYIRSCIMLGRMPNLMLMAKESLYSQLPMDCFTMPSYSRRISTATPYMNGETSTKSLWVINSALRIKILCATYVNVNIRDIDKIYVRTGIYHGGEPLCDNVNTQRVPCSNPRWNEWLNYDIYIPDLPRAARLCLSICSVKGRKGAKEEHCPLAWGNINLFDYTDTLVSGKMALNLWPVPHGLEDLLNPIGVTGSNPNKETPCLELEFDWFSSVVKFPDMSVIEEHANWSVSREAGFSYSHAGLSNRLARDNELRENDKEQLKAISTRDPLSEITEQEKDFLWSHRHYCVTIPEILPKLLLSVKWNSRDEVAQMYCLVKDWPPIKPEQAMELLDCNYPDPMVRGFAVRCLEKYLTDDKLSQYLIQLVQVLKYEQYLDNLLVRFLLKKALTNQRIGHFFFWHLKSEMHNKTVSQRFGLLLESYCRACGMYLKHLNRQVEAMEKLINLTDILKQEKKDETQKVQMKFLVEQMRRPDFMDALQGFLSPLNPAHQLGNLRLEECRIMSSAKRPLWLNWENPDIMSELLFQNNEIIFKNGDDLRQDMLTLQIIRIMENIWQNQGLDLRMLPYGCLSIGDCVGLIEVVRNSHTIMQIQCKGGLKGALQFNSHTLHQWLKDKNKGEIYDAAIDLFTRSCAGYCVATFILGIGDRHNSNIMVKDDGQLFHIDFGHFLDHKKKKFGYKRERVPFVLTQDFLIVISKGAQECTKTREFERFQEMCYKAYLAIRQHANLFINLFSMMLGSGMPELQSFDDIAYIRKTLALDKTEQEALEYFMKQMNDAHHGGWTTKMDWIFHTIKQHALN
T1 sequence (P08183 whole entry): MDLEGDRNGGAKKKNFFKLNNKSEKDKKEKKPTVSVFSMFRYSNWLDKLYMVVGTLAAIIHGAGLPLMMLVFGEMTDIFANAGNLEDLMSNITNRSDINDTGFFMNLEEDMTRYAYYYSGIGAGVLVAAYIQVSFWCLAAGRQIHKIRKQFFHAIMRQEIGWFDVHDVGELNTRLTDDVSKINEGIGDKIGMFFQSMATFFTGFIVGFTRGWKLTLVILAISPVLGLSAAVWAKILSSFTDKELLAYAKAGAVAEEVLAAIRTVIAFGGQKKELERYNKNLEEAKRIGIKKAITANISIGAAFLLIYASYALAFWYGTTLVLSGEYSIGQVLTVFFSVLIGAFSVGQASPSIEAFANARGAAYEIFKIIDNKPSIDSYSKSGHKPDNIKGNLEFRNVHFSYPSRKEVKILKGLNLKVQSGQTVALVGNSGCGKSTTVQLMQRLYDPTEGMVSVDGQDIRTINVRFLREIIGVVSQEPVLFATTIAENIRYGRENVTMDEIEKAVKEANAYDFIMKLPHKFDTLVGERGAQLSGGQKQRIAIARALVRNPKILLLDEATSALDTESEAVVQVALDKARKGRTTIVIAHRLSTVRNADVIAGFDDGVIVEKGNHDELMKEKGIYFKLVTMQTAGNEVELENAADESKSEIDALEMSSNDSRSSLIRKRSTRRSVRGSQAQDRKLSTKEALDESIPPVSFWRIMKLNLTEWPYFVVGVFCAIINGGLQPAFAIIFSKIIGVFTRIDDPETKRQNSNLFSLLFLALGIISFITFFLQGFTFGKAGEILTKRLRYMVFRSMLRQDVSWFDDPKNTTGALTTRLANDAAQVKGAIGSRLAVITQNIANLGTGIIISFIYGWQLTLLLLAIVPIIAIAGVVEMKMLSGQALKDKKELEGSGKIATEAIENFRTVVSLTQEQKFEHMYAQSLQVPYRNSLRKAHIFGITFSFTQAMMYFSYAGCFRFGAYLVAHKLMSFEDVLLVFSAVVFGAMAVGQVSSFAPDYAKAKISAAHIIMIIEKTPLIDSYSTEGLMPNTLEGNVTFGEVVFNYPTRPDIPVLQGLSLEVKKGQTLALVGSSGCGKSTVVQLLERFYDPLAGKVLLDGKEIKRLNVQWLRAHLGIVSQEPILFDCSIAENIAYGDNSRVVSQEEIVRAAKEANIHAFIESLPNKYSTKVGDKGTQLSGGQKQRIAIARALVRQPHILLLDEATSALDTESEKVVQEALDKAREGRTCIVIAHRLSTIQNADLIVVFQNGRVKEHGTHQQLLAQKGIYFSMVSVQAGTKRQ

With `C[C@@H]1COCCN1c1nc(-c2cnc(N)nc2C(F)(F)F)nc2c1C[C@@H]1COCCN21` the IC50 (mTORC1) was 694 nM, the Ki [1] was 55 nM and the Ki [2] was 249 nM. For the same compound, the IC50 [3] was 446 nM.

`C[C@@H]1COCCN1c1nc(-c2nnc(N)s2)nc2c1C[C@@H]1COCCN21` gave an IC50 (mTORC1) of 80 nM, a Ki [1] of 1550 nM and a Ki [2] of 8.2 nM. For the same compound, the Papp A→B at 1 µM (MDR1 (P-gp, ABCB1) [4]) was < 60 ×10⁻⁶ cm/s, the IC50 [3] was 135 nM and the efflux ratio at 1 µM (MDR1 (P-gp, ABCB1) [5]) was > 20.

For `C[C@@H]1COCCN1c1nc(-c2cnc(N)s2)nc2c1C[C@@H]1COCCN21`, the remaining at 1 h, 1 µM (CYP1A1) was 48%, the IC50 (mTORC1) was 102 nM and the remaining at 1 h, 1 µM (CYP1A2) was 87%. The Ki [1] was 2490 nM, the Ki [2] was 15 nM and the Papp A→B at 1 µM (MDR1 (P-gp, ABCB1) [4]) was < 60 ×10⁻⁶ cm/s. For the same compound, the IC50 [3] was 157 nM and the efflux ratio at 1 µM (MDR1 (P-gp, ABCB1) [5]) was > 20.

`C[C@@H]1COCCN1c1nc(-c2ccc(N)nn2)nc2c1C[C@@H]1COCCN21` gave an IC50 (mTORC1) of 84 nM, a Ki [1] of 847 nM and a Ki [2] of 11 nM. For the same compound, the IC50 [3] was 162 nM.

In the case of `C[C@@H]1COCCN1c1nc(-c2cnc(N)cn2)nc2c1C[C@@H]1COCCN21`, the Papp A→B at 1 µM (MDR1 (P-gp, ABCB1) [4]) is reported as < 60 ×10⁻⁶ cm/s and the efflux ratio at 1 µM (MDR1 (P-gp, ABCB1) [5]) is reported as > 20.

Compound `C[C@@H]1COCCN1c1nc(-c2cnc(N)cc2C(F)F)nc2c1C[C@@H]1COCCN21` has an IC50 (mTORC1) of 67 nM, a Ki [1] of 232 nM and a Ki [2] of 12 nM. For the same compound, the IC50 [3] was 253 nM.

In the case of `C[C@@H]1COCCN1c1nc(-c2cnc(N)c(C(F)(F)F)c2)nc2c1C[C@@H]1COCCN21`, the IC50 (mTORC1) is reported as 348 nM, the Ki [1] is reported as > 20000 nM and the Ki [2] is reported as 33 nM. It also gave an IC50 [3] of 549 nM.

In the case of `C[C@@H]1COCCN1c1nc(-c2cnc(N)nc2C(F)F)nc2c1C[C@@H]1COCCN21`, the IC50 (mTORC1) is reported as 119 nM, the Ki [1] is reported as 17 nM and the Ki [2] is reported as 34 nM.

With `C[C@@H]1COCCN1c1nc(-c2nc(N)ns2)nc2c1C[C@@H]1COCCN21` the IC50 (mTORC1) was 261 nM, the Ki [1] was 806 nM and the Ki [2] was 58 nM. It also gave an IC50 [3] of 512 nM.

Work on `C[C@@H]1COCCN1c1nc(-c2cnc(N)cc2C(F)(F)F)nc2c1C[C@@H]1COCCN21` yielded an IC50 (mTORC1) of 776 nM, a Ki [1] of 272 nM and a Ki [2] of 118 nM. The IC50 [3] was 1090 nM.
